TRPC4 agonist: activators of mouse TRPC4 channel. Q9QUQ5. HEK293 TRPC4beta/mu-opioid, Fluo4 calcium fluorescence; hits give high values. B-score at 10 µM. 310,000 tested, 0.49% active;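 active = B-score above 5 SD of library B-scores, and initial fluorescence ratio not above library mean plus 5 SD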;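 note: positive B-score marks a calcium rise read as TRPC4 activation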
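Material: TRPC4beta and mu-opioid receptor HEK293 stable cells | Incubation: 45 min room-temperature Fluo4 loading, 110 s read | Detection: Kinetic Fluo4 calcium fluorescence | Measure: Integrated baseline-normalised fluorescence ratio, converted to per-well B score | Benchmarks: Low control buffer alone, high control maximal DAMGO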
TRPC4 inh: TRPC4 (mouse) channel inhibition | HEK293 TRPC4beta/mu-opioid, DAMGO-evoked Fluo4 calcium flux; hits give low values | B-score at 10 µM | 300,000 tested, 0.39% active;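 active = B-score over 3 SD under the library average, no early fluorescence shift, positive overall ratio signal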
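Assay system: HEK293 cells with stable TRPC4beta plus mu-opioid receptor expression. Dosing: single dose. Measured by: Fluo4 Ca2+ flux fluorescence. Also added: DAMGO in two steps, submaximal then maximal. Read-out: B score from integrated Fluo4 fluorescence ratio.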
TRPC4 PAM: allosterically enhances the mouse TRPC4 cation channel. Q9QUQ5. HEK293 TRPC4beta/mu-opioid, DAMGO EC20, Fluo-4 Ca2+ flux; hits give high values. B-score at 10 µM. 310,000 tested, 0.42% active. AID 2227;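 active = B-score of calcium response area above 5 SD of library B-scores, with initial fluorescence ratio within 5 SD of library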;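 note: B-score of integrated fluorescence ratio over time as area under calcium response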
Platelet DG rel: modulates dense granule release in human platelets; inhibition, %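 (compounds screened at 7.5 µM in platelet-rich plasma)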; AID 1663; 300,000 tested, 0.22% active; human platelet-rich plasma, SFLLRN dense granule ATP release, luminescence;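 active = mean replicate score, as percent of positive control, at or above 50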
TRPC6 inhibitor: mouse TRPC6 channel inhibition | Q61143 | B-score at 10 µM | AID 2553 | 310,000 tested, 1.1% active | HEK293-TRPC6, membrane potential dye, ACh-evoked depolarization; hits give low values;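 active = B-score under library mean minus 3 SD, initial fluorescence not abnormally high, positive integrated signal ratio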;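 note: B-score derived from integrated fluorescence ratio over the kinetic read; more negative B-score means stronger inhibition of depolarization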
Target sequence (Q61143 whole entry, looked up): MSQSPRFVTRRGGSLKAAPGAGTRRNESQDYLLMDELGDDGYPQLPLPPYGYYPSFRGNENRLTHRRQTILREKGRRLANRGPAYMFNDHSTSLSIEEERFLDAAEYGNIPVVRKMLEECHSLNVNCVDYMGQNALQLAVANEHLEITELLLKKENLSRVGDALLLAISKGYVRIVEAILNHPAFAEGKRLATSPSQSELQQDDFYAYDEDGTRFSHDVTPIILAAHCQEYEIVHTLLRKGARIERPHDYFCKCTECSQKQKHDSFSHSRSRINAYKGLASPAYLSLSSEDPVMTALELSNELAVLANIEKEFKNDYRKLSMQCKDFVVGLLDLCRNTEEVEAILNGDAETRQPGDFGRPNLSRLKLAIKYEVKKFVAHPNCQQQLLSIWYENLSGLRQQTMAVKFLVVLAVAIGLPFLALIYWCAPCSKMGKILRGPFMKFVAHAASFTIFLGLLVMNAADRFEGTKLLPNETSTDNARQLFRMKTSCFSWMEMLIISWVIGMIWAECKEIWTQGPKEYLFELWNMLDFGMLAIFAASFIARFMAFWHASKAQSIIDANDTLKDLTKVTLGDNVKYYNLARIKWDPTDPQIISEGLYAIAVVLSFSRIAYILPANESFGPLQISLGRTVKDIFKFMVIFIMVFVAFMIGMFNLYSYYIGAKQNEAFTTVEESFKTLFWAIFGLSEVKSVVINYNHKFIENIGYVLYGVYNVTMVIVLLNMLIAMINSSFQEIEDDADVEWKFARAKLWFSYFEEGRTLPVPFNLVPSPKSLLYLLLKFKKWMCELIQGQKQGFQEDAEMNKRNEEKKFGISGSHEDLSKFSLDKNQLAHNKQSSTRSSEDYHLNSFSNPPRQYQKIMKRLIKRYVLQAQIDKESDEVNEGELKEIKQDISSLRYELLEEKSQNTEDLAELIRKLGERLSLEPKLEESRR
TRPC6 activator: activates the mouse TRPC6 cation channel; HEK293-TRPC6 membrane potential dye fluorescence; hits give high values; 310,000 tested, 0.13% active; AID 2550; B-score at 10 µM;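 active = B-score of the integrated fluorescence ratio above library mean plus 3 SD, and starting fluorescence ratio within library mean plus 5 SD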;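 note: higher score means more depolarization so channel activation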
TRPC4 spec 2: second selectivity test of TRPC6 inhibitors: effect on mouse TRPC4 | AID 2776 | HEK293 TRPC4/MOR, membrane potential dye fluorescence; channel activated by saturating DAMGO dose | inhibition, % at 10 µM | shares compounds with TRPC6 inhibitor | 920 tested, 42% active;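 active = compounds whose fluorescence signal differed from control wells by over 3 SD, either direction, in both duplicate plates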
TRPC4 spec: mouse TRPC4 off-target activity of TRPC6 inhibitors; activity change, negative = inhibition, % at 10 µM; shares compounds with TRPC6 inhibitor; 920 tested, 61% active; HEK293 TRPC4/mu-opioid, membrane potential fluorescence; AID 2777;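 active = rise or fall in signal beyond 3 SD of buffer-only wells in both replicate plates, either sign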;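 note: integrated kinetic ratio of fluorescence range over baseline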
HEK293 MPD ctr 2-1: second check of TRPC6 inhibitor effects in parental HEK293 cells; shares compounds with TRPC6 inhibitor; parental HEK293 membrane potential dye fluorescence; maximal acetylcholine challenge after compound addition; signal change vs control, % at 10 µM; 920 tested, 31% active; AID 2779;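 active = membrane potential signal moving either way by over 3 SD of the maximum-effect control, in both duplicate plates, meaning non-specific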
HEK293 MPD ctr-1: checks TRPC6 inhibitor effects in parental HEK293 cells; shares compounds with TRPC6 inhibitor; parental HEK293 membrane potential dye fluorescence; membrane potential signal change, % at 10 µM; 920 tested, 60% active; AID 2780;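 active = membrane potential signal shifting up or down by more than 3 SD of buffer-only wells, on both duplicate plates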
HEK293 MPD ctr-2: counter-screen for TRPC6 modulators: effect in parental HEK293 cells. membrane potential signal change, % at 10 µM. 2,400 tested, 51% active. AID 488924. shares compounds with TRPC6 inhibitor. membrane potential dye fluorescence;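 active = membrane potential signal moves up or down beyond 5 SD from buffer-only wells, on both duplicate plates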
HEK293 MPD ctr 2-2: parental HEK293 nonspecific activity of TRPC6 modulators, second screen; inhibition, % at 10 µM; shares compounds with TRPC6 inhibitor; AID 488926; membrane potential dye fluorescence; after compound, maximal acetylcholine stimulation; 2,400 tested, 14% active;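 active = membrane potential signal drops by more than 5 SD from the mean control signal, in both duplicate plates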;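 note: plate controls were acetylcholine ECmax control wells for no effect and buffer only wells for full effect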
TRPC4/MOR mod: mouse TRPC4 off-target activity of TRPC6 modulators; HEK293 TRPC4/mu-opioid, membrane potential fluorescence; shares compounds with TRPC6 inhibitor; 2,400 tested, 69% active; percent change from control (negative = decrease, positive = increase), % at 10 µM;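 active = membrane potential signal moved up or down beyond 5 SD of buffer control wells, in both duplicate plates, actives on both sides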;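 note: plate controls were assay buffer wells for no effect and DAMGO maximal-effect wells for full effect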
TRPC4/MOR inh 2: second check of whether TRPC6 modulators also affect mouse TRPC4; shares compounds with TRPC6 inhibitor; HEK293 TRPC4/mu-opioid, membrane potential dye fluorescence; stimulated with maximal-effect DAMGO; inhibition, % at 10 µM; 2,400 tested, 55% active; AID 488928;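 active = drop in membrane potential signal beyond 5 SD of the control wells in both duplicate plates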;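 note: TRPC4 counter screen for TRPC6 hits run under conditions tuned for TRPC6 not TRPC4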
TRPC6 inh conf: mouse TRPC6 inhibitor confirmation; shares compounds with TRPC6 inhibitor; HEK293-TRPC6, membrane potential dye, ACh-evoked depolarization; inhibition, % at 10 µM; 3,300 tested, 43% active; AID 488960;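 active = fluorescence ratio falls more than 5 SD below the full-stimulation control mean, in both duplicate runs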;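 note: integrated fluorescence ratio of peak minus minimum over baseline after agonist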
TRPC6 act conf: mouse TRPC6 activator confirmation. HEK293-TRPC6 membrane potential dye fluorescence, FDSS. activation, % at 10 µM. shares compounds with TRPC6 inhibitor. 2,800 tested, 11% active;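 active = ratio signal rise beyond 5 SD above unstimulated control wells' mean, seen in both duplicate runs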;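 note: plate controls were buffer EC0 wells for no effect and acetylcholine ECmax response for full effect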
* marks the source's active call; other numbers are inactive results; i = inactive; x = no result shown. This is a sample that favours compounds with a hit; in the whole collection about 2.5% have one here.

SMILES | TRPC4 agonist | TRPC4 inh | TRPC4 PAM | Platelet DG rel | TRPC6 inhibitor | TRPC6 activator | HEK293 MPD ctr-2 | HEK293 MPD ctr 2-2 | TRPC4/MOR mod | TRPC4/MOR inh 2 | TRPC6 inh conf | TRPC6 act conf | others
CC(=O)NC(=S)Nc1ccc(NC(=O)c2cccnc2Cl)cc1 | i | i | i | 4 | i | i | x | x | x | x | x | x
COc1ccc(CCN(C)C(=O)/C=C/c2c(Cl)nc3ccccn23)cc1OC | i | i | i | 3 | i | i | x | x | x | x | x | x
COc1cc2c(cc1OC)-c1cc(Nc3ccc(C(=O)O)cc3)nc(=O)n1CC2 | i | i | i | 5 | i | i | x | x | x | x | x | x
c1ccc(-c2nc(-c3ccccn3)no2)cc1 | i | i | i | -10 | i | i | x | x | x | x | x | x
COc1cccc(CNc2nc3ccccc3n2C)c1O | i | i | i | 3 | -5.7* | i | i | i | i | 43%* | i | i
Cc1ccc(S(=O)(=O)Nc2ccc(NC(=O)c3cccnc3)cc2)cc1 | i | i | i | 0 | i | i | x | x | x | x | x | x
CN1CCCC1CCNc1ccc2c(=O)c3ccccc3oc2c1 (stereo unspecified) | i | i | i | 4 | -9.5* | i | x | x | x | x | i | i | TRPC4 spec 2=74%*;TRPC4 spec=-10%*;HEK293 MPD ctr 2-1=i;HEK293 MPD ctr-1=i
CCOC(=O)CSc1nc2ccccc2c(=O)n1CC | i | i | i | -3 | i | i | x | x | x | x | x | x
Nc1nc(N2CCN(C/C=C/c3ccccc3)CC2)nc2ccccc12 | i | i | i | x | -6.7* | i | x | x | x | x | 88%* | i | TRPC4 spec 2=18%*;TRPC4 spec=-21%*;HEK293 MPD ctr 2-1=i;HEK293 MPD ctr-1=i
CCOC(=O)C1(CCOc2ccccc2)CCN(Cc2ccccc2O)CC1 | i | i | i | -6 | i | i | x | x | x | x | x | x
CC(=O)c1ccc(Nc2cc(C)nc3c(C)cc(C)cc23)cc1 | i | -6* | i | -2 | -6.9* | i | x | x | x | x | i | i | TRPC4 spec 2=i;TRPC4 spec=-21%*;HEK293 MPD ctr 2-1=i;HEK293 MPD ctr-1=-327%*
CCN(CC)c1ccc(S(=O)(=O)N(CC)CC)cc1NC(=O)C1CCCC1 | i | i | i | 1 | -14* | 21* | 182%* | i | 34%* | 36%* | 116%* | 162%*
CNC(=O)CSCc1c(Cl)cccc1Cl | i | i | i | 3 | -11* | i | i | i | i | i | i | i
CCCc1c(O)nc(SCC(=O)N2CCCCC2)[nH]c1=O | i | i | i | 1 | i | i | x | x | x | x | x | x
Cc1ccc(S(=O)(=O)N2CCN(C(=O)c3cccc(F)c3)CC2)cc1 | i | i | i | 3 | -6.1* | i | i | i | i | i | 70%* | x
O=C(CSc1n[nH]c(-c2cccs2)n1)NCc1cccs1 | i | i | i | 10 | -6.8* | i | x | x | x | x | i | i | TRPC4 spec 2=i;TRPC4 spec=i;HEK293 MPD ctr 2-1=i;HEK293 MPD ctr-1=i
CC(=O)N(C)c1nnc(-c2cnccn2)s1 | i | i | i | -3 | -6.5* | i | -234%* | i | -32%* | i | i | i
Cc1c(S(=O)(=O)N2CCN(c3ccc(F)cc3)CC2)c(=O)n(C)c(=O)n1C | i | i | i | 5 | i | i | x | x | x | x | x | x
COc1ccc(-c2cc(N3CCCC3)n3ncnc3n2)cc1 | i | i | i | -2 | -6.5* | i | 134%* | i | 26%* | i | i | x
N#CCCN(C(=O)COC(=O)Cc1ccc(Br)cc1)c1ccccc1 | i | i | i | 1 | i | i | x | x | x | x | x | x
CN1CCC(OC(=O)COc2ccc(Br)cc2)CC1 | i | i | i | -3 | -5.5* | i | i | i | 13%* | i | i | x
Nc1nnc(Cc2cccc(Br)c2)s1 | i | i | i | -6 | i | i | x | x | x | x | x | x
CC(Oc1ccc(F)cc1)C(=O)Nc1cc(S(=O)(=O)N2CCCCC2)ccc1N1CCOCC1 (stereo unspecified) | i | i | i | 7 | i | i | x | x | x | x | x | x
COc1cc2c(cc1OC)C(c1ccc(-c3ccccc3Cl)o1)=NCC2 | i | i | i | 5 | -6.2* | i | -190%* | i | -48%* | 52%* | 40%* | i
C=CCN(c1ccccc1)S(=O)(=O)c1cccc(C(=O)NC2CCN(Cc3ccccc3)CC2)c1 | i | i | i | 6 | -6.6* | i | i | i | i | 57%* | i | i
CCOC(=O)c1c(C)n(C)c2ccc(OCC(O)CN3CCN(C)CC3)cc12 (stereo unspecified) | i | i | i | 0 | i | i | x | x | x | x | x | x
CCN1CCN(c2nc3c(C)cccn3c(=O)c2/C=C(\C#N)S(=O)(=O)c2ccc(C)cc2)CC1 | i | i | i | -6 | -5.1* | i | -77%* | i | -22%* | 96%* | i | i

Compound activity (PubChem BioAssay)
